C8 TRAIL sens: sensitizes caspase-8 expressing cells to TRAIL | NB7+C8 cells + TRAIL, ATPlite viability luminescence | inhibition (viability loss, TRAIL sensitization), % at 10 µM | 360,000 tested, 1% active | AID 624354;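 active = compounds causing at least 50% loss of cell viability in the single-dose screen, relative to plate controls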
STAT3 activator: increases IL-6 driven STAT3 reporter signal; U3A cells, IL-6 STAT3-luciferase reporter, luminescence; 100% = signal with IL-6 EC80 alone; activation (% of control), % at 5.6 µM; 190,000 tested, 0.91% active; AID 871;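 active = activation above the screen-wide mean of compound activation plus 3 SD, cut at about 130% in these data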;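 note: 0% = background luminescence of wells with medium and substrate only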
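Test system: STAT3-luciferase reporter U3A cells; Detection: reporter luminescence signal; Times: 1 h compound pre-exposure, 6 h IL-6 stimulation, 37 °C; Benchmarks: IL-6-only high control; Also added: IL-6 stimulus at 33 ng/mL final.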
STAT3 blocker: STAT3 signaling inhibition | 190,000 tested, 0.89% active | U3A cells, IL-6 STAT3-luciferase reporter, luminescence; host cell line lacks STAT1 | inhibition, % at 5.5 µM;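 active = inhibition above the mean inhibition across all screened compounds plus 3 SD, cut at about 44% in these data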;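 note: 0% = DMSO only wells and 100% = 100 µM nifuroxazide control wells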
STAT1 inh: inhibitors of IFN-gamma induced STAT1 signaling; 200,000 tested, 0.35% active; AID 920; inhibition, % at 5.5 µM; NIH 3T3 STAT1-luciferase reporter, luminescence;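 active = inhibition above a set limit, the mean inhibition across all tested compounds plus 3 SD, cut at about 34% in these data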;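 note: 0% = IFN-gamma with DMSO and 100% = IFN-gamma with 300 µM nifuroxazide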
PPC-1+TRAIL kill: kills PPC-1 cancer cells in the presence of TRAIL; PPC-1 cells + TRAIL, ATPLite viability luminescence; cell killing (% activity), % at 4 µM or 5 µM; 220,000 tested, 0.41% active;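 active = cell killing above 50% in the first pass at 4 µM, then a duplicate retest at 5 µM averaging 50% or more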;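 note: plate controls were cells with TRAIL plus DMSO for no effect and medium-only wells lacking cells for full effect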
PPC-1 tox: kills PPC-1 cells. shares compounds with PPC-1+TRAIL kill. PPC-1 viability, ATPlite luminescence, overnight. cytotoxicity, % at 5 µM. 1,200 tested, 50% active;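 active = reconfirmed compounds whose average cytotoxicity reaches 50% or more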;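 note: 0% = DMSO-treated cells and 100% = wells holding medium but no cells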
Active calls of the source: *; . = no result given. Most compounds without a hit are left out; they make up all but 1.8% or so of the library.

SMILES	C8 TRAIL sens	STAT3 activator	STAT3 blocker	STAT1 inh	PPC-1+TRAIL kill	PPC-1 tox
Cc1ccc(/C=N/Nc2ccc3ccccc3n2)o1	65.2*	30.4	89.7*	73.0*	51.5*	57.7*
Cc1nn(-c2ccccc2)c(C)c1/C=N\N1CCN(c2ccc(Cl)cc2)CC1	9.9	91.2	18.3	0.6	0.7	3.2
CCc1ccc(N2C=C(C(=O)OC)C(c3ccccc3F)C(C#N)=C2N)cc1 (stereo not given)	15.0	.	.	.	.	.
CCOc1ccc(C(=O)N2CCCC2)cc1	-9.8	104.3	-4.1	0.4	8.9	.
CC(=O)c1nn(-c2cccc(Br)c2)cc1C(=O)c1ccccc1	-2.2	100.3	3.1	-3.4	2.1	3.8
COc1ccc(C(=O)N(C)C(C)c2ccon2)cc1OC1CCN(C(C)C)CC1 (stereo not given)	-6.8	.	.	.	.	.
O=C(CSc1ccc(Cl)cc1)N1CCOCC1	-4.0	104.6	-2.4	-16.2	0.9	4.7
CCOC(=O)c1c(Nc2ccccc2N)cc(C)nc1C	0.0	97.2	6.2	-3.1	-4.2	-26.4
CC(=O)Nc1cccc(-c2ccnc3c2CC(C)(C(=O)Nc2ccc(Cl)cc2)O3)c1 (stereo not given)	11.1	.	.	.	.	.
COc1ccc(C2(C)C(C#N)C(=O)NC(=O)C2C#N)cc1 (stereo not given)	-4.4	.	.	.	.	.
O=C(N/N=C/c1cc(Br)cs1)c1ccc2c(c1)OCCO2	69.4*	.	.	.	57.5*	60.2*
c1ccc2c(C3OCC4(CCCCC4)CO3)cccc2c1	10.5	.	.	.	.	.
COc1cc2c(cc1OC)CN(C(=O)c1cc(S(=O)(=O)N3CCOCC3)ccc1C)CC2	-11.7	.	.	.	.	.
CC(=Nc1ccc(C)cc1C)c1sc2ccccc2c1O	65.1*	71.2	35.8	-48.4	31.6	27.2
Cc1ccc(-c2cc(=O)c3cc(C)ccc3[nH]2)cc1	85.5*	68.6	34.6	-51.0	78.8*	79.9*
CCOC(=O)N/N=C/c1c(C)nn(-c2ccccc2Cl)c1Cl	31.1	107.3	-13.6	-27.3	22.2	.
CN(CC(=O)OCC(=O)NC1CCCC1)S(=O)(=O)c1ccc(Cl)cc1	0.2	.	.	.	.	.
O=C1CN(C(=O)c2ccc(Br)o2)C(c2ccccc2)c2cc(Cl)ccc2N1 (stereo not given)	13.6	124.4	-19.6	8.4	16.3	.
O=C1c2ccccc2CN1c1ccccc1	15.1	.	.	.	.	.
O=C(OCC(=O)N1CCOCC1)c1ccc(Cl)c(S(=O)(=O)N2CCc3ccccc32)c1	5.0	.	.	.	.	.
O=C(NC1CC1)c1ccc(-c2nc3ccccc3s2)s1	91.2*	14.1	106.3*	75.0*	92.9*	92.8*
COc1ccc(C(=O)Nc2ccccc2C(=O)Nc2ccc(C(=O)O)cc2)cc1	46.6	.	.	.	.	.
CC1(C)CC(=O)C2=C(C1)OC(N)=C(C#N)C2c1ccccc1OC(=O)N1CCOCC1 (stereo not given)	1.8	105.9	-0.2	-1.3	6.3	19.4
Cc1nc2ccc(NC(=O)c3ccc4ccccc4n3)cc2s1	5.6	89.2	14.5	-38.9	4.4	.
CCOC(=O)c1c(C)[nH]c(C2=NNC(=Nc3ccccc3)SC2)c1C	10.0	104.4	0.5	-2.9	9.5	.
SMILES	C8 TRAIL sens	STAT3 activator	STAT3 blocker	STAT1 inh	PPC-1+TRAIL kill	PPC-1 tox
CCOc1cc(S(=O)(=O)NCc2ccccc2)ccc1F	-7.7	107.0	-4.1	-4.5	6.2	-5.0
CS(=O)(=O)N1CCc2cc(S(=O)(=O)NCCNS(=O)(=O)c3ccc4c(c3)CCN4S(C)(=O)=O)ccc21	0.5	106.8	-2.7	3.0	21.0	.
Cc1ccc(CSc2nc3ccncc3[nH]2)cc1	93.0*	20.8	100.0*	71.5*	97.0*	97.3*
COc1ccc(S(=O)(=O)N(C)CC(=O)N2CCC(C(N)=O)CC2)cc1	-9.9	96.4	3.8	-9.4	5.8	11.9
COC(=O)c1ccc(NC(=O)CCN2CCCCC2)cc1	-8.9	78.1	31.5	6.2	5.0	.
Cc1[nH]n(-c2ccccc2)c(=O)c1C(C[N+](=O)[O-])c1ccc(Br)cc1 (stereo not given)	3.8	99.7	7.8	7.2	5.5	-0.1
O=[N+]([O-])c1ccc(/C=C/c2ccc3ccccc3n2)cc1	74.2*	36.2	78.5*	52.2*	63.7*	61.1*
CCOC(=O)N1CCN(C(=O)c2cc(-c3ccncc3)nc3ccccc23)CC1	27.6	.	.	.	.	.
Cc1ccc(C)c(S(=O)(=O)N2CCCCC2CCNC(=O)C(=O)NCc2ccncc2)c1 (stereo not given)	13.6	.	.	.	.	.
Cn1nccc1C(=O)NC1CCCc2c1cnn2-c1ccc(C(C)(C)C)cc1 (stereo not given)	27.2	.	.	.	.	.
O=C(/C=C/c1ccc2c(c1)OCO2)Nc1cccnc1	70.3*	81.8	24.9	-33.0	60.5*	56.7*
Cn1c(C(=O)N2CCN(c3ccc(Cl)cc3)CC2)cc2c(=O)[nH]c3ccccc3c21	13.7	100.3	4.7	13.3	-19.1	.
CN1C2C=C3C(C#N)=C(N)C(C#N)(C#N)[C@@H](c4cccs4)C3C1CC2 (stereo not given in full)	-6.2	100.5	2.2	-3.6	16.8	6.3
COCCn1c(SCC(=O)Nc2ccc(OC)cc2OC)nc2ccccc2c1=O	10.7	.	.	.	.	.
CCOC(=O)C(C(=O)N(C)Cc1ccccc1)C1CCCCC1 (stereo not given)	2.3	.	.	.	.	.
Cc1nc2ccc(NC(=O)COc3ccccc3)cc2s1	17.4	80.1	28.0	-7.8	0.6	2.4
Cc1ccc2nc(-c3sc4nc(C)ccc4c3N)[nH]c2c1	54.0*	81.8	23.1	-19.1	31.6	23.7
CC(CCc1ccccc1)NC(=O)c1cccc(F)c1 (stereo not given)	2.4	.	.	.	.	.
CC(C)C1=Nc2cccc3cccc(c23)N1	-13.3	108.7	-9.6	2.7	21.6	.
O=C(Nc1ccccc1Cl)N1C2CCC1CC(O)(c1cccnc1)C2 (stereo not given)	-7.6	106.2	-1.8	-2.4	-1.9	9.3
N/C(=N\OC(=O)c1cccc(Cn2cc(C(F)(F)F)ccc2=O)c1)c1ccccc1	36.4	.	.	.	15.6	.
O=C(O)CCS(=O)(=O)c1nc(-c2cccs2)cc(C(F)(F)F)n1	-17.4	94.8	11.8	26.7	-7.5	.
CCn1c(C)nc2cc(-c3nc4n(n3)Cc3ccccc3-4)ccc21	95.8*	7.2	115.2*	96.2*	93.7*	93.5*
CC1(C)NC(C(=O)O)Cc2c1[nH]c1ccccc21 (stereo not given)	-0.8	105.0	-5.5	14.6	-3.5	5.7
CC(C)n1ncc2c(C(=O)N3CCN(S(=O)(=O)c4cccc(F)c4)CC3)cc(C3CC3)nc21	-11.9	.	.	.	.	.
SMILES	C8 TRAIL sens	STAT3 activator	STAT3 blocker	STAT1 inh	PPC-1+TRAIL kill	PPC-1 tox
O=C(Nc1nccs1)C1CC(=O)N(c2ccccc2)C1 (stereo not given)	-0.6	.	.	.	.	.
CC1(C)Cc2nc3sc4c(SCC(=O)O)ncnc4c3cc2CO1	75.9*	.	.	.	71.4*	74.8*
O=C(NCCCN1CCOCC1)/C(=C/c1ccc(-c2cccc([N+](=O)[O-])c2)o1)NC(=O)c1ccccc1	-1.8	.	.	.	.	.
C=CCn1c(SCC(=O)NC(=O)NCCC)nnc1C1CCCCC1	-8.1	101.8	2.2	-9.5	-1.1	3.3
CC(=O)Nc1ccc(N(C(=O)CNC(=O)c2ccco2)C(C(=O)NC2CCCC2)c2ccco2)cc1 (stereo not given)	-3.4	.	.	.	.	.
O=C(c1ccc(-c2nc3ccccc3s2)s1)N1CCOCC1	.	18.5	98.5*	76.9*	88.1*	88.1*

Assay outcomes deposited in PubChem by several laboratories.
